For one series, the system named is L6. Put plainly: Cytotoxicity against rat L6 cells after 72 hrs by Alamar blue assay. It is filed as cell-based. Particulars: L6, 72 h. The procedure, abridged:
(§1)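 96-well plate growth-inhibition format. Targets were T. b. rhodesiense bloodstream trypomastigotes, T. cruzi Tulahuen C4 amastigotes inside L6 rat skeletal myoblasts, axenically cultured L. donovani MHOM-ET-67/L82 amastigotes, and L6 cells alone for cytotoxicity.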

For series [1], the system named is Trypanosoma cruzi. Briefly: Ratio of banznidazole IC50 to compound IC50 for Trypanosoma cruzi Tulahuen C4 amastigotes. It is filed as functional.
A short description of series [2]: Selectivity index, ratio of IC50 for rat L6 cells to IC50 for Leishmania donovani MHOM-ET-67/L82 amastigotes. It is filed as toxicity, cell-based. Particulars: read-out: Ratio IC50. A digest of the protocol:
(§2)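 SI is the L6 myoblast IC50 divided by the IC50 against the parasite named. IC50s come from 96-well dose-response curves, each the mean of two independent assays.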

The next series concerns Leishmania donovani. Put plainly: Antimicrobial activity against Leishmania donovani MHOM-ET-67/L82 amastigotes after 72 hrs by Alamar blue assay. It is filed as functional, organism-based. Particulars: MHOM-ET-67/L82, 72 h. A digest of the protocol: as §1
A short description of series [3]: Selectivity index, ratio of IC50 for rat L6 cells to IC50 for Trypanosoma cruzi Tulahuen C4 amastigotes. It is filed as toxicity, cell-based. Particulars: read-out: Ratio IC50. The procedure, abridged:
as §2

In series [4] the test system is Trypanosoma cruzi. Briefly: Antimicrobial activity against Trypanosoma cruzi Tulahuen C4 amastigotes infected in rat L6 cells after 96 hrs by beta-galactosidase reporter gene assay. The format is functional, organism-based. Particulars: Tulahuen C4, L6, 96 h. The procedure, abridged: as §1
Series [5] in a line: Selectivity index, ratio of IC50 for rat L6 cells to IC50 for blood stream form of Trypanosoma brucei rhodesiense STIB 900. It is filed as toxicity, cell-based. Particulars: read-out: Ratio IC50. The procedure, abridged:
as §2

Series [6] deals with Trypanosoma brucei rhodesiense. Put plainly: Antimicrobial activity against blood stream form of Trypanosoma brucei rhodesiense STIB 900 after 72 hrs by Alamar blue assay. It is filed as functional, organism-based. Particulars: STIB 900, 72 h. The procedure, abridged: as §1
A short description of series [7]: Prodrug conversion assessed as Trypanosoma brucei brucei recombinant his-tagged nitroreductase-mediated NADH oxidization by spectrophotometric analysis. It is filed as ADME. Particulars: isolated protein.

As for `O=[N+]([O-])c1ncn(CCCN2CCN(c3ccncc3)CC2)n1`, the half-maximal inhibitory concentration (IC50) in the series on L6 is 154 µM; in the series on Leishmania donovani it was above 315 µM; in the series on Trypanosoma cruzi [4], 8.8 µM; in series [6], 1.34 µM. Besides, the “Ratio IC50” value in the series on Trypanosoma cruzi [1] is recorded as 0.2. The selectivity ratio in series [2] is below 1; in [3], 17.5; in series [5] it was 115.

On to `Cl.O=C(C1CC1)N1CCN(CCCn2cnc([N+](=O)[O-])n2)CC1`, for which the IC50 in the series with L6 is 203 µM; in the series on Leishmania donovani, above 290 µM; with Trypanosoma cruzi [4], 4.7 µM; in series [6], 15.6 µM. For the same compound, the “Ratio IC50” value in the series with Trypanosoma cruzi [1] was determined as 0.3. In addition, the selectivity ratio was below 1 in series [2], 43.1 in series [3] and 13 in series [5].

In the case of `O=[N+]([O-])c1ncn(CCCNc2nc3ccc(Cl)cc3s2)n1`, the IC50 in the series on L6 was found to be 102 µM; with Leishmania donovani it was 4.49 µM; in the series with Trypanosoma cruzi [4], 0.059 µM; in series [6] it was 0.204 µM. In the series on Trypanosoma cruzi [1], the “Ratio IC50” value came out at 26.6. Also, the selectivity ratio was 22.7 in series [2], 1720 in series [3] and 500 in series [5].

For the compound `O=[N+]([O-])c1ncn(CCCNc2nc3ccccc3s2)n1`, the concentration for half-maximal inhibition (IC50) in the series on L6 came out at 162 µM; in the series with Leishmania donovani, 20 µM; in the series with Trypanosoma cruzi [4] it was 0.566 µM; in series [6], 0.954 µM. Besides, in the series on Trypanosoma cruzi [1], the “Ratio IC50” value is listed as 3.6. Moreover, the selectivity ratio in series [2] is 8.1; in [3] it was 287; in series [5], 170.

Regarding `O=[N+]([O-])c1ncn(CCCCNc2nc3ccc(Cl)cc3s2)n1`, the half-maximal inhibitory concentration (IC50) in the series on L6 is 44.5 µM; in the series with Leishmania donovani, 4.1 µM; in the series with Trypanosoma cruzi [4], 0.142 µM; in series [6], 0.355 µM. The “Ratio IC50” value with Trypanosoma cruzi [1] came out at 14.4. For the same compound, the selectivity ratio was found to be 10.9 in series [2], 314 in series [3] and 126 in series [5].

`O=[N+]([O-])c1nccn1CCCNc1nc2ccc(Cl)cc2s1`: the IC50 in the series on L6 was determined as 49.5 µM; in the series with Leishmania donovani, 4.27 µM; with Trypanosoma cruzi [4] it was 3.23 µM; in series [6], 7.61 µM. Moreover, the “Ratio IC50” value in the series on Trypanosoma cruzi [1] came out at 0.6. Moreover, the results for the selectivity ratio in series [2], in series [3] and in series [5] were 11.6, 15.3 and 6.5, respectively.

As for `O=[N+]([O-])c1nccn1CCCNc1nc2ccccc2s1`, the half-maximal inhibitory concentration (IC50) in the series with L6 is 176 µM; in the series with Leishmania donovani it was 11.4 µM; in the series on Trypanosoma cruzi [4], 4.88 µM; in [6], 52.5 µM. Besides, the “Ratio IC50” value with Trypanosoma cruzi [1] is on record as 0.4. In addition, the values for the selectivity ratio in [2], in series [3] and in series [5] were 15.4, 36.1 and 3.4, respectively.

For `O=[N+]([O-])c1nccn1CCCCNc1nc2ccc(Cl)cc2s1`, the 50% inhibitory concentration (IC50) worked out at 43 µM with L6, 7.3 µM in the series with Leishmania donovani, 1.75 µM with Trypanosoma cruzi [4] and 3.87 µM in series [6]. In the series with Trypanosoma cruzi [1], the “Ratio IC50” value worked out at 1.2. Further, the selectivity ratio in series [2] worked out at 5.5; in [3], 24.6; in series [5] it was 11.1.

Take `Cl.Cl.O=[N+]([O-])c1ncn(CCCN2CCN(Cc3ccc(C(F)(F)F)cc3)CC2)n1`: the Drug metabolism in series [7] was found to be 420 nmol/min/mg. In addition, the “Ratio IC50” value in the series with Trypanosoma cruzi [1] is recorded as 4.6.

On to `Cl.Cl.O=[N+]([O-])c1ncn(CCCCN2CCN(Cc3ccc(C(F)(F)F)cc3)CC2)n1`, for which the Drug metabolism in series [7] was 364 nmol/min/mg. Further, the “Ratio IC50” value in the series with Trypanosoma cruzi [1] is 3.8.

In the case of `Cl.Cl.O=[N+]([O-])c1ncn(CCCN2CCN(c3ccc(C(F)(F)F)cc3)CC2)n1`, the Drug metabolism in series [7] was found to be 788 nmol/min/mg. Moreover, the “Ratio IC50” value with Trypanosoma cruzi [1] was 39.2.

In the case of `Cl.Cl.Cl.Cl.O=[N+]([O-])c1ncn(CCCN2CCN(Cc3ccc(Cl)c(Cl)c3)CC2)n1`, the IC50 with L6 worked out at 33.5 µM; in the series on Leishmania donovani, 23.9 µM; in the series with Trypanosoma cruzi [4], 0.286 µM; in series [6], 0.78 µM. For the same compound, the “Ratio IC50” value with Trypanosoma cruzi [1] is recorded as 7.1. The results for the selectivity ratio in [2], in series [3] and in series [5] were 1.4, 117 and 42.9, respectively.

Take `Cc1ccc(N2CCN(CCCn3cnc([N+](=O)[O-])n3)CC2)cc1.Cl.Cl`: the half-maximal inhibitory concentration (IC50) is 121 µM in the series with L6, 173 µM in the series with Leishmania donovani, 0.419 µM in the series with Trypanosoma cruzi [4] and 23.9 µM in series [6]. In addition, the “Ratio IC50” value with Trypanosoma cruzi [1] turned out to be 3.7. For the same compound, the selectivity ratio in [2] is below 1; in series [3], 289; in series [5], 5.1.

Turning to `Cl.Cl.N#Cc1ccccc1N1CCN(CCCn2cnc([N+](=O)[O-])n2)CC1`, the IC50 is 113 µM in the series with L6, 180 µM in the series with Leishmania donovani, 0.828 µM in the series with Trypanosoma cruzi [4] and 10.5 µM in [6]. Further, in the series with Trypanosoma cruzi [1], the “Ratio IC50” value amounted to 2.5. In addition, the selectivity ratio in series [2] is below 1; in series [3], 137; in series [5], 10.8.

In the case of `COc1ccc(N2CCN(CCCn3cnc([N+](=O)[O-])n3)CC2)cc1.Cl.Cl`, the half-maximal inhibitory concentration (IC50) is 125 µM in the series with L6, above 239 µM in the series with Leishmania donovani, 0.556 µM with Trypanosoma cruzi [4] and 35.6 µM in [6]. Besides, the “Ratio IC50” value in the series on Trypanosoma cruzi [1] worked out at 2.8. In addition, the selectivity ratio in series [2] was below 1; in [3], 224; in series [5], 3.5.

`COc1ccc(N2CCN(CCCn3ccnc3[N+](=O)[O-])CC2)cc1.Cl.Cl`: the IC50 in the series with L6 was 137 µM; in the series with Leishmania donovani, 186 µM; with Trypanosoma cruzi [4], 34.4 µM; in series [6], 62.4 µM. Moreover, the “Ratio IC50” value with Trypanosoma cruzi [1] is listed as 0.1. The selectivity ratio in series [2] was below 1; in series [3], 4; in [5], 2.2.

For the compound `Cl.Cl.Cl.Cl.O=[N+]([O-])c1nccn1CCCN1CCN(Cc2ccc(Cl)c(Cl)c2)CC1`, the IC50 in the series with L6 was determined as 79.2 µM; in the series with Leishmania donovani, 150 µM; in the series on Trypanosoma cruzi [4] it was 9.4 µM; in series [6], 10.7 µM. The “Ratio IC50” value in the series with Trypanosoma cruzi [1] is on record as 0.2. For the same compound, the selectivity ratio is below 1 in series [2], 8.4 in [3] and 7.4 in series [5].

For `Cl.Cl.O=[N+]([O-])c1ncn(CCCN2CCN(c3ncccn3)CC2)n1`, the IC50 in the series with L6 is above 100 µM; in the series with Leishmania donovani, above 100 µM; in the series with Trypanosoma cruzi [4], 1.68 µM; in series [6], 49.6 µM. Moreover, the “Ratio IC50” value with Trypanosoma cruzi [1] was determined as 0.9. The selectivity ratio in [2] worked out at 1; in series [3], 152; in series [5] it was 5.2.

For the compound `Cl.Cl.O=[N+]([O-])c1ncn(CCCN2CCN(c3ccccn3)CC2)n1`, the half-inhibitory concentration (IC50) is 153 µM in the series with L6, above 315 µM in the series with Leishmania donovani, 0.848 µM in the series with Trypanosoma cruzi [4] and 35.6 µM in series [6]. Also, the “Ratio IC50” value in the series on Trypanosoma cruzi [1] is given as 1.9. In addition, the selectivity ratio was below 1 in series [2], 180 in series [3] and 4.3 in [5].

Turning to `Cl.Cl.Cl.Cl.O=[N+]([O-])c1ncn(CCCN2CCN(c3ccc(Cl)c(Cl)c3)CC2)n1`, the IC50 in the series with L6 stood at 41.7 µM; with Leishmania donovani, 11.3 µM; in the series on Trypanosoma cruzi [4] it was 0.048 µM; in [6], 0.231 µM. Also, the “Ratio IC50” value in the series with Trypanosoma cruzi [1] came to 32.7. Further, the selectivity ratio in series [2] is 3.7; in series [3], 868; in [5], 180.

On to `O=C(Cn1ccnc1[N+](=O)[O-])NCc1ccccc1` [BENZNIDAZOLE], for which, in series [7], the Drug metabolism is recorded as 218 nmol/min/mg.

For `CC1CS(=O)(=O)CCN1/N=C/c1ccc([N+](=O)[O-])o1` (centres undefined) [NIFURTIMOX], the Drug metabolism in series [7] amounted to 74 nmol/min/mg.
